{"source": "ChEMBL document CHEMBL4265954", "about": "“Discovery of potent liver-selective stearoyl-CoA desaturase-1 (SCD1) inhibitors, thiazole-4-acetic acid derivatives, for the treatment of diabetes, hepatic steatosis, and obesity” (Eur J Med Chem, 2018)", "key": {"[1]": {"experiment": "Solubility of the compound in PBS at pH 7.2", "assay_type": "physicochemical"}, "[2]": {"test_system": "Mus musculus", "experiment": "Ex vivo inhibition of SCD1 in C57BL/6J mouse liver assessed as residual activity at 1 mg/kg, po treated for 6 hrs followed by incubation with [14C]stearoyl-CoA substrate for 10 mins by TLC assay relative to control", "assay_type": "functional", "summary_of_the_method": "(§1)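 Male 6-week-old C57BL/6J mice dosed orally as a suspension in 0.5% methylcellulose. Liver or eyelid was taken 6 or 24 h later and homogenized in 100 mM Tris-HCl pH 7.4 with 0.25 M sucrose. S9 was obtained at 10,000 × g, 4 °C. S9 was incubated with [14C]stearoyl-CoA, NADH, MgCl2 and cytochrome b5 at room temperature, 10 min for liver and 30 min for eyelid. Lipids were saponified and run on AgNO3 TLC to quantify stearate and oleate. Result is % of vehicle control.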"}, "[3]": {"test_system": "Mus musculus", "experiment": "Ex vivo inhibition of SCD1 in C57BL/6J mouse liver assessed as residual activity at 10 mg/kg, po treated for 24 hrs followed by incubation with [14C]stearoyl-CoA substrate for 10 mins by TLC assay relative to control", "assay_type": "functional", "summary_of_the_method": "as §1"}, "[4]": {"target": "hERG (KCNH2) (Homo sapiens, UniProt Q12809)", "sequence (Q12809 whole entry)": "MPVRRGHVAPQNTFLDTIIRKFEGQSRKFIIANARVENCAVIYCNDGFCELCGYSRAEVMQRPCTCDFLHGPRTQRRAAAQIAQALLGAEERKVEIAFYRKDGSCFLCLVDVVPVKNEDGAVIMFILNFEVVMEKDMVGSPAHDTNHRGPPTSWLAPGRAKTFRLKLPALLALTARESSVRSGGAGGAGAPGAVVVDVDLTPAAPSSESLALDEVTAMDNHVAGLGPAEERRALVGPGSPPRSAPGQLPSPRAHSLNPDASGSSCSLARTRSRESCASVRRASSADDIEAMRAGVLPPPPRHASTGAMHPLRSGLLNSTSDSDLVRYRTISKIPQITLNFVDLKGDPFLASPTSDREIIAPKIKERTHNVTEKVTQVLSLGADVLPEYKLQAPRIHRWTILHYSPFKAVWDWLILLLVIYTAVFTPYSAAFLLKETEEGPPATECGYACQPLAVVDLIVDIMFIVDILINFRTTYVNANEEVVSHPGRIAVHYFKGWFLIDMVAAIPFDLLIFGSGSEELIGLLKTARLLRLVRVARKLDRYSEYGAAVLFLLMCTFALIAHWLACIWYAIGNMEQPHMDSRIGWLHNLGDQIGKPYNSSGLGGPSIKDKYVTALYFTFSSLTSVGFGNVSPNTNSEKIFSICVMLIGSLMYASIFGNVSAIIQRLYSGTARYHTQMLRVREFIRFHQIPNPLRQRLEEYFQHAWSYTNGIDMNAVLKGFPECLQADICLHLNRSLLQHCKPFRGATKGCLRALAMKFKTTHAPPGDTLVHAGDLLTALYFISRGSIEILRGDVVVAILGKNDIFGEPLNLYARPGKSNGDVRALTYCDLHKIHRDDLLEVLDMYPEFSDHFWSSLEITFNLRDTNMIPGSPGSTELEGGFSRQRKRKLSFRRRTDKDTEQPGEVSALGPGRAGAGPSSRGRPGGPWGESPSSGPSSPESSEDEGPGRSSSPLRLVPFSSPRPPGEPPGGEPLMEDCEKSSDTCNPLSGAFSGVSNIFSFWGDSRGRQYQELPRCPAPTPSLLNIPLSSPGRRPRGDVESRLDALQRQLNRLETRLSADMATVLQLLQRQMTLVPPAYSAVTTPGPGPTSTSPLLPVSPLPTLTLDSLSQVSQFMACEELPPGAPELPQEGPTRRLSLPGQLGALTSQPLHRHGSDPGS", "experiment": "Inhibition of human ERG at 10 uM relative to control"}, "[5]": {"target": "Cytochrome P450 3A4 (Homo sapiens, UniProt P08684)", "sequence (P08684 whole entry)": "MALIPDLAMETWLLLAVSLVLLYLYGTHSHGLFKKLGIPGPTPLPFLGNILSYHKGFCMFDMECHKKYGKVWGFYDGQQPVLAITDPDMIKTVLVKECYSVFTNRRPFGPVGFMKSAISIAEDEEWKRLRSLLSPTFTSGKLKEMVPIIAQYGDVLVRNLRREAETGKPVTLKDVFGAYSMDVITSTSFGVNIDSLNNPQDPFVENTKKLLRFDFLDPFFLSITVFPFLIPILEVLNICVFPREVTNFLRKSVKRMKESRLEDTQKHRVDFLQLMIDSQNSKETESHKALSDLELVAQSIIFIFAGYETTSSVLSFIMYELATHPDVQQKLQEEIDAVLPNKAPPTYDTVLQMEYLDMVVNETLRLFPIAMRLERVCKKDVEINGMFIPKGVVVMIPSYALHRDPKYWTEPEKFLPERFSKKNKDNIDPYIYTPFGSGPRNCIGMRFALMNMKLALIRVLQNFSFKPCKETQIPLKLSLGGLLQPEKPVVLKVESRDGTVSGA", "experiment": "Inhibition of CYP3A4 (unknown origin)", "assay_type": "ADME"}, "[6]": {"target": "Cytochrome P450 2C9 (Homo sapiens, UniProt P11712)", "sequence (P11712 whole entry)": "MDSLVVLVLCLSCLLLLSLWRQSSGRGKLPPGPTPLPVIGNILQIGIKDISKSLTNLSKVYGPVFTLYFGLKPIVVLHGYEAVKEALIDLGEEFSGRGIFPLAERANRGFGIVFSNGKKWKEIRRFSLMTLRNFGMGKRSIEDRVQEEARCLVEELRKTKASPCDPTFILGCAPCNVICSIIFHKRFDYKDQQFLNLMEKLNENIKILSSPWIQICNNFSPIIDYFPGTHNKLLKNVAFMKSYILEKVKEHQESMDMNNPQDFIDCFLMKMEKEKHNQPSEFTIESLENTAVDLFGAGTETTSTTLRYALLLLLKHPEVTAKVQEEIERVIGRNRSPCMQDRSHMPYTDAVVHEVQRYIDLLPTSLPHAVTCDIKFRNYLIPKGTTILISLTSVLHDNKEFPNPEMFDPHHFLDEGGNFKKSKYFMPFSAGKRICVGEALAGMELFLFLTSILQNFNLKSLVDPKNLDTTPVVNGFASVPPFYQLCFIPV", "experiment": "Inhibition of CYP2C9 (unknown origin)", "assay_type": "ADME"}, "[7]": {"target": "T1, Cytochrome P450 1A2 (Homo sapiens, UniProt P05177)", "T1 sequence (P05177 whole entry)": "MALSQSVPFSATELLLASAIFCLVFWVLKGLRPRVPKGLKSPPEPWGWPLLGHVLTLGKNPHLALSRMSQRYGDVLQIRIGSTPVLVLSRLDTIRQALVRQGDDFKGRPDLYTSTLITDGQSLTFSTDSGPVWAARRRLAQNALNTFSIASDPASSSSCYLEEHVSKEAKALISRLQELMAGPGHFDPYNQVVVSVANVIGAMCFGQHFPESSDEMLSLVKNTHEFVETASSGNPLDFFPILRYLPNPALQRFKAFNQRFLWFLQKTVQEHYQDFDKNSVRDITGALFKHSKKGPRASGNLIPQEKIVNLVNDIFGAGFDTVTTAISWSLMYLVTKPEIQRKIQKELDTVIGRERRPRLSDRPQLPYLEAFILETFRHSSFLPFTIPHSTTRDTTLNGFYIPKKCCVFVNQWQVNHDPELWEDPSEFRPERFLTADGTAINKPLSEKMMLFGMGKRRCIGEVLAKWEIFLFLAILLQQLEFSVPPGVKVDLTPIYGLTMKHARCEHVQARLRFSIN", "experiment": "Inhibition of CYP1A2 (unknown origin)", "assay_type": "ADME"}, "[8]": {"experiment": "Cmax in Sprague-Dawley rat at 10 mg/kg, po", "assay_type": "ADME, organism-based", "set-up": "dose 10 mg/kg, route oral", "conditions": "in vivo", "summary_of_the_method": "(§2)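 Two male Sprague-Dawley rats per route, 10 mg/kg po and 1 mg/kg iv. Cmax, tmax, terminal-phase half-life and AUC0-inf were taken from plasma concentration–time curves. Bioavailability was derived from the po and iv data.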"}, "[9]": {"experiment": "Apparent terminal half life in Sprague-Dawley rat at 10 mg/kg, po", "assay_type": "ADME, organism-based", "conditions": "in vivo, read-out: betat1/2(app) (converted)", "summary_of_the_method": "as §2"}, "[10]": {"experiment": "AUC (0 to infinity) in Sprague-Dawley rat at 10 mg/kg, po", "assay_type": "ADME, organism-based", "set-up": "dose 10 mg/kg, route oral, time infinity", "conditions": "in vivo"}, "[11]": {"experiment": "Total clearance in Sprague-Dawley rat at 1 mg/kg, iv", "assay_type": "ADME, organism-based", "conditions": "in vivo", "summary_of_the_method": "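Single intravenous dose of 1 mg/kg, with a parallel oral arm at 10 mg/kg, given to two male animals per species: C57BL/6J mice and Sprague Dawley rats. Total body clearance was derived from the plasma concentration–time profile of the compound.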"}, "[12]": {"experiment": "Cmax in C57BL/6J mouse at 10 mg/kg, po", "assay_type": "ADME, organism-based", "set-up": "dose 10 mg/kg, route oral", "conditions": "in vivo", "summary_of_the_method": "(§3)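 Two male C57BL/6J mice per route, 10 mg/kg po and 1 mg/kg iv. Plasma concentration–time profiles gave Cmax, tmax, terminal half-life and AUC0-inf. Bioavailability was derived from the po and iv data.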"}, "[13]": {"experiment": "Apparent terminal half life in C57BL/6J mouse at 10 mg/kg, po", "assay_type": "ADME, organism-based", "conditions": "in vivo, read-out: betat1/2(app) (converted)", "summary_of_the_method": "as §3"}, "[14]": {"experiment": "Metabolic stability in human liver S9 fraction after 1 hr", "assay_type": "ADME, subcellular", "conditions": "read-out: Stability"}, "[15]": {"test_system": "Mus musculus", "experiment": "Antiobesity activity in high fat diet fed C57BL/6J mouse assessed as reduction in diet-induced body weight gain administered orally as diet mixture for 43 days", "assay_type": "functional, organism-based", "summary_of_the_method": "(§4)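 C57BL/6J mice, individually housed, fed HFD for one month, then given HFD admixed with drug (0.0040% for 3 mg/kg/day, 0.0133% for 10 mg/kg/day) for 43 days, from 10 to 16 weeks of age. Chow-fed normal group as control. Body weight measured every 3–4 days. Mean ± SD, n=5–8. Dunnett's test versus HFD control.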"}, "[16]": {"test_system": "Mus musculus", "experiment": "Antiobesity activity in high fat diet fed C57BL/6J mouse assessed as reduction in diet-induced body weight gain at 10 mg/kg, po administered as diet mixture for 43 days relative to control", "assay_type": "functional", "set-up": "scale not given: the % may be the effect or the level left", "summary_of_the_method": "as §4"}, "[17]": {"test_system": "Rattus norvegicus", "experiment": "Ex vivo inhibition of SCD1 in high sucrose diet Sprague-Dawley rat epididymal adipose tissue treated orally for 6 hrs followed by incubation with [14C]stearoyl-CoA substrate for 10 mins by TLC assay", "assay_type": "organism-based", "conditions": "po", "summary_of_the_method": "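Sprague-Dawley rats on a high sucrose diet, given oral 1 or 10 mg/kg. Liver, epididymal adipose and eyelid were taken 6 h later and homogenized. S9 SCD activity was measured by [14C]stearoyl-CoA conversion to oleate and quantified by AgNO3 TLC imaging. Result is % remaining activity versus control, mean ± SD, n=3.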"}, "[18]": {"experiment": "Ratio of drug uptake in high sucrose diet Sprague-Dawley rat liver to eyelid at 10 mg/kg, po treated after 6 hrs", "assay_type": "ADME, organism-based", "conditions": "in vivo", "summary_of_the_method": "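Sprague-Dawley rats on a high sucrose diet, given a single oral 10 mg/kg dose. Plasma, liver and eyelid drug concentrations were measured 6 h later, n=3. Liver/eyelid ratio was taken from the tissue concentrations.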"}, "[19]": {"test_system": "Rattus norvegicus", "experiment": "Anti-hepatic steatosis activity in high sucrose very low fat diet fed Sprague-Dawley rat assessed as reduction in triglyceride level in liver administered orally once daily for 8 days and measured on day 8 post last dose", "assay_type": "functional, organism-based", "summary_of_the_method": "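SD rats kept on a high sucrose very low fat diet, dosed orally at 1 or 10 mg/kg once daily for 8 days. On day 8, liver slices were homogenized in methanol and extracted with methanol/chloroform. The supernatant was dried under N2 and redissolved in 2-propanol. Triglyceride was read on an automatic analyzer and expressed as mg/g tissue.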"}, "[20]": {"test_system": "Rattus norvegicus", "experiment": "Toxicity in Sprague-Dawley rat at 100 mg/kg, po once daily for 2 weeks", "assay_type": "organism-based", "conditions": "in vivo, 336 h", "summary_of_the_method": "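Male Sprague Dawley rats, 6 weeks old (5 per group), were dosed orally once daily for 2 weeks at 100 or 1000 mg/kg as a suspension in 0.5% methylcellulose; controls received vehicle. Readouts: clinical observations, body weight, food consumption, ophthalmoscopy in week 2, and terminal necropsy, hematology, clinical chemistry, organ weights and histopathology. Plasma levels were measured 24 h post-dose on days 1, 5 and 10.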"}}, "data": [{"molecule": "CCCCc1ccccc1NCc1ccc(C(=O)Nc2nc(CC(=O)O)cs2)s1", "values": [{"measurement": "solubility", "setting": "[1]", "value": 82, "unit": "µM"}, {"measurement": "Activity", "setting": "[2]", "value": 13, "unit": "%"}, {"measurement": "Activity", "setting": "[3]", "value": 11, "unit": "%"}, {"measurement": "inhibition at 10 µM", "setting": "[4]", "value": 14.7, "unit": "%"}, {"measurement": "IC50", "setting": "[5]", "value": "> 50", "unit": "µM"}, {"measurement": "IC50", "setting": "[6]", "value": "> 50", "unit": "µM"}, {"measurement": "IC50", "setting": "[7]", "value": "> 50", "unit": "µM"}, {"measurement": "Cmax", "setting": "[8]", "value": 8, "unit": "µM"}, {"measurement": "half-life", "setting": "[9]", "value": 4.7, "unit": "h"}, {"measurement": "AUC(0-inf)", "setting": "[10]", "value": 16.5, "unit": "µM·h"}, {"measurement": "clearance", "setting": "[11]", "value": 3.5, "unit": "mL/min/kg"}, {"measurement": "Cmax", "setting": "[12]", "value": 1.7, "unit": "µM"}, {"measurement": "half-life", "setting": "[13]", "value": 5.2, "unit": "h"}, {"measurement": "remaining at 1 h", "setting": "[14]", "value": 91, "unit": "%"}, {"measurement": "Activity", "setting": "[15]", "value": "Dose-dependent effect"}, {"measurement": "Activity", "setting": "[16]", "value": 6, "unit": "%"}, {"measurement": "inhibition (INH)", "setting": "[17]", "value": "Dose-dependent effect"}, {"measurement": "Ratio", "setting": "[18]", "value": 6.3}, {"measurement": "Activity", "setting": "[19]", "value": "Dose-dependent effect"}, {"measurement": "Activity", "setting": "[20]", "value": "Non-Toxic"}]}]}
